Results as given in ChEMBL document CHEMBL3244138, “New antiarrhythmic agents. 3. Primary beta-amino anilides” (J Med Chem, 1979).
Calls of active or inactive are those of the source. The calls are words filed in the database; no cut-off is given here.

Tests used:
Mus musculus [1] = experiment: Antiarrhythmic activity in sc dosed mouse assessed as protection against chloroform-induced fibrillation; format: functional; details: Heart
How it was run: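 Mice (10 per dose) got at least three sc doses in 0.9% saline, chosen for low to high protection. After 20 min, chloroform vapour was given until respiration stopped, then fibrillation versus coordinated ventricular contraction was scored visually.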

Mus musculus [2] = experiment: Toxicity in mouse assessed as convulsion at 100 mg/kg, sc measured up to 20 mins; format: organism-based; set-up: dose 100 mg/kg, route subcutaneous; details: in vivo
How it was run: (§1)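 Preliminary screen: drug dissolved in 0.9% saline and given subcutaneously at 100 mg/kg to groups of 10 mice. Animals were watched for 20 min for ataxia, convulsions, loss of righting reflex or death. Each sign was recorded as the number of animals affected out of 10 tested.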

Mus musculus [3] = experiment: Toxicity in mouse assessed as ataxia at 100 mg/kg, sc measured up to 20 mins; format: organism-based; set-up: dose 100 mg/kg, route subcutaneous; details: in vivo; how it was run: as §1
Mus musculus [4] = experiment: Toxicity in mouse assessed as mortality at 100 mg/kg, sc measured up to 20 mins; format: organism-based; set-up: dose 100 mg/kg, route subcutaneous; details: in vivo; how it was run: as §1
Canis familiaris [5] = experiment: Toxicity in iv dosed left anterior descending coronary artery ligated myocardial infarction model of dog assessed as dose required to cause death; format: organism-based, Canis lupus familiaris; details: in vivo
How it was run: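 Baseline ectopic beats, ventricular rate and mean arterial pressure were recorded before drug infusion. Infusion was stopped at a toxic level, and the cumulative dose in mmol/kg causing death was recorded.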

Canis familiaris [6] = experiment: Antiarrhythmic activity in left anterior descending coronary artery ligated myocardial infarction model of dog assessed as clearing value of ventricular rate at 0.5 mg/kg/min, iv; format: functional, Canis lupus familiaris, Heart
How it was run: (§2)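 Dogs with myocardial infarction from two-step ligation of the left anterior descending coronary artery were studied the day after ligation and given a drug infusion. Control percent ventricular ectopic beats, ventricular rate (beats/min) and mean arterial pressure (mmHg) were taken before infusion. Clearing values and dose were taken at the time of lowest ectopic-beat incidence; results are means and SD of 3–14 experiments.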

Canis familiaris [7] = experiment: Antiarrhythmic activity in left anterior descending coronary artery ligated myocardial infarction model of dog assessed as mean arterial blood pressure at 0.5 mg/kg/min, iv; format: functional, Canis lupus familiaris; how it was run: as §2
Mus musculus [8] = experiment: Ratio of lidocaine ED50 to compound ED50 for antiarrhythmic activity sc dosed mouse assessed as protection against chloroform-induced fibrillation; format: functional, Heart
Mus musculus [9] = experiment: Toxicity in mouse assessed as loss of righting reflex at 100 mg/kg, sc measured up to 20 mins; format: organism-based; set-up: dose 100 mg/kg, route subcutaneous; details: in vivo; how it was run: as §1
Canis familiaris [10] = experiment: Antiarrhythmic activity in iv dosed left anterior descending coronary artery ligated myocardial infarction model of dog assessed as dose required for reduction of ectopic beats to <= 5%; format: functional, Canis lupus familiaris, Heart; how it was run: as §2
Canis familiaris [11] = experiment: Antiarrhythmic activity in left anterior descending coronary artery ligated myocardial infarction model of dog assessed as clearing value of ventricular ectopic beats at 0.5 mg/kg/min, iv; format: functional, Canis lupus familiaris, Heart; how it was run: as §2
Mus musculus [12] = experiment: Antiarrhythmic activity in mouse assessed as protection against chloroform-induced fibrillation at 100 mg/kg, sc; format: functional, organism-based; set-up: dose 100 mg/kg; details: Heart
How it was run: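 Preliminary screen: single 100 mg/kg sc dose in 0.9% saline to 10 mice. After 20 min, each mouse was held in chloroform-saturated air until respiration ceased, and the thorax was opened at once. A mouse counted as protected if ventricular contractions were coordinated rather than fibrillating. Read-out is the number protected of 10.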

Mus musculus [13] = experiment: Toxicity in mouse assessed as ataxia at 200 mg/kg, sc measured up to 20 mins; format: organism-based; set-up: dose 200 mg/kg, route subcutaneous; details: in vivo
How it was run: (§3)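 Mice (10 per dose) received drug sc in 0.9% saline and were watched for 20 min for ataxia, convulsions, loss of righting reflex and death, before chloroform exposure. Read-out is the number affected of 10 tested.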

Mus musculus [14] = experiment: Toxicity in mouse assessed as loss of righting reflex at 200 mg/kg, sc measured up to 20 mins; format: organism-based; set-up: dose 200 mg/kg, route subcutaneous; details: in vivo; how it was run: as §3
Canis familiaris [15] = experiment: Toxicity in iv dosed left anterior descending coronary artery ligated myocardial infarction model of dog assessed as dose required to cause toxic effect; format: organism-based, Canis lupus familiaris; details: in vivo
[16] = Oral bioavailability in dog; format: ADME, organism-based, Canis lupus familiaris; details: in vivo
Canis familiaris [17] = experiment: Cardiovascular toxicity in iv dosed left anterior descending coronary artery ligated myocardial infarction model of dog; format: organism-based, Canis lupus familiaris; details: in vivo
Canis familiaris [18] = experiment: Toxicity in iv dosed left anterior descending coronary artery ligated myocardial infarction model of dog at 0.20 mmol/kg, iv; format: organism-based, Canis lupus familiaris; details: in vivo
Canis familiaris [19] = experiment: Toxicity in iv dosed left anterior descending coronary artery ligated myocardial infarction model of dog at 0.25 mmol/kg, iv; format: organism-based, Canis lupus familiaris; details: in vivo
Canis familiaris [20] = experiment: Toxicity in iv dosed left anterior descending coronary artery ligated myocardial infarction model of dog assessed as dose required to cause convulsion; format: organism-based, Canis lupus familiaris; details: in vivo
Canis familiaris [21] = experiment: Toxicity in left anterior descending coronary artery ligated myocardial infarction model of dog at […], iv; format: organism-based, Canis lupus familiaris; details: in vivo

Row | SMILES | ED50 (Mus musculus [1]) | Activity (Mus musculus [2]) | Activity (Mus musculus [3]) | Activity (Mus musculus [4]) | Activity (Canis familiaris [6]) | Activity (Canis familiaris [7]) | Ratio ED50 (Mus musculus [8]) | Activity (Mus musculus [9]) | Activity (Canis familiaris [10]) | Activity (Canis familiaris [11]) | other results
1 | Cc1cccc(C)c1NC(=O)CC(C)(C)N.Cl | 250 µmol/kg | Non-toxic | Non-toxic | Non-toxic | 138 bpm | 95 mmHg | 1 | Non-toxic | 0.04 mmol/kg | 39% | Activity (Canis familiaris [5]): 0.17 mmol/kg
2 | Cc1cccc(C)c1N(C)C(=O)CC(C)N.O.O=C(O)C(O)C(O)C(=O)O (centres undefined) | – | – | Toxic | Non-toxic | – | – | – | Non-toxic | – | – | –
3 | CCN(C(=O)CC(C)N)c1c(C)cccc1C.O.O=C(O)C(O)C(O)C(=O)O (centres undefined) | – | Toxic | Toxic | – | – | – | – | – | – | – | –
4 | Cc1cccc(C)c1N(C)C(=O)CCN.Cl.O | – | Non-toxic | Non-toxic | Non-toxic | – | – | – | Non-toxic | – | – | Activity (Mus musculus [12]): inactive; Activity (Mus musculus [13]): Toxic; Activity (Mus musculus [14]): Non-toxic
5 | Cc1cccc(C)c1NC(=O)C(C)N (centres undefined) [TOCAINIDE] | 1300 µmol/kg | Non-toxic | – | Non-toxic | 148 bpm | 108 mmHg | 0.2 | Non-toxic | 0.32 mmol/kg | 2% | Activity (Canis familiaris [15]): 0.3 mmol/kg
6 | CCC(N)CC(=O)Nc1c(C)cccc1C.Cl (centres undefined) | 380 µmol/kg | Non-toxic | Non-toxic | Non-toxic | – | – | 0.7 | Non-toxic | – | – | –
7 | CCN(CC)CC(=O)Nc1c(C)cccc1C [LIDOCAINE] | 260 µmol/kg | Toxic | Toxic | Non-toxic | 133 bpm | 101 mmHg | 1 | Toxic | 0.21 mmol/kg | 4% | Activity (Mus musculus [12]): Active; Activity (Canis familiaris [15]): 0.27 mmol/kg
8 | CCc1cccc(C)c1NC(=O)CCN.Cl | 1990 µmol/kg | Non-toxic | Non-toxic | Non-toxic | – | – | 0.1 | Non-toxic | – | – | –
9 | Cc1cccc(C)c1NC(=O)CC(C)N.Cl (centres undefined) | 460 µmol/kg | Non-toxic | Non-toxic | Non-toxic | 148 bpm | 97 mmHg | 0.6 | Non-toxic | 0.1 mmol/kg | 0% | bioavailability [16]: > 90%; Activity (Canis familiaris [15]): 0.33 mmol/kg
10 | CCN(CC)CCC(=O)Nc1c(C)cccc1C | 280 µmol/kg | – | Toxic | Non-toxic | 132 bpm | 115 mmHg | 0.9 | Non-toxic | 0.01 mmol/kg | 15% | Activity (Canis familiaris [17]): Toxic; Activity (Canis familiaris [18]): Toxic; Activity (Canis familiaris [19]): Toxic; Activity (Canis familiaris [20]): 0.04 mmol/kg
11 | CCc1cccc(C)c1NC(=O)CC(C)N.Cl (centres undefined) | 540 µmol/kg | Non-toxic | Non-toxic | Non-toxic | – | – | 0.5 | Non-toxic | – | – | –
12 | Cc1cccc(C)c1NC(=O)CCN.Cl | 560 µmol/kg | Non-toxic | Non-toxic | Non-toxic | 120 bpm | 85 mmHg | 0.5 | Non-toxic | 0.23 mmol/kg | 5% | Activity (Canis familiaris [21]): Non-toxic
